Source: ChEMBL document CHEMBL4130483, “Leishmanicidal and cytotoxic activity of hederagenin-bistriazolyl derivatives” (Eur J Med Chem, 2017)
One block for each compound: values may come before it.

Columns and labels:
A549 = assay: Cytotoxicity against human A549 cells; format: functional, cell-based
8505C = assay: Cytotoxicity against human 8505C cells; format: functional, cell-based
MCF7 = assay: Cytotoxicity against human MCF7 cells; format: functional, cell-based
HT-29 [1] = assay: Cytotoxicity against human HT-29 cells; format: functional, cell-based
A2780 [2] = assay: Cytotoxicity against human A2780 cells; format: functional, cell-based
518A2 = assay: Cytotoxicity against human 518A2 cells; format: functional, cell-based
[3] = Cytotoxicity in dog DH82 cells assessed as reduction in cell viability incubated for 48 hrs by MTT assay; format: cell-based, Canis lupus familiaris
In short: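 DH82 canine macrophage viability was monitored microscopically and by MTT colorimetric assay. CC50 is the concentration cytotoxic to 50% of DH82 cells. Potassium antimonyl tartrate trihydrate was the positive control.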

[4] = Selectivity index, ratio of CC50 for African green monkey BGM cells to IC50 for antileishmanial activity against Leishmania infantum MHOM/BR/70/BH46 intracellular amastigotes infected in canine DH82 cells; format: toxicity, cell-based; details: read-out: Ratio CC50/IC50
In short: (§1)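 SI = CC50 in BGM or HepG2 cells (MTT) divided by the intracellular amastigote IC50.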

A-375 = assay: Cytotoxicity against human A375 cells assessed as reduction in cell viability incubated fro 96 hrs by SRB assay; format: functional, cell-based; details: A-375, 96 h
In short: (§2)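 Sulforhodamine B photometric assay after 96 h treatment. Monolayers were grown in RPMI 1640 with L-glutamine, 10% heat-inactivated FBS and penicillin/streptomycin at 37 °C in humidified 5% CO2. Cut-off was 30 μM, or 60 μM for the parent. EC50 was averaged from at least three independent experiments, each in four replicates. Betulinic acid was the positive standard.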

[5] = Cytotoxicity in human HepG2 cells assessed as reduction in cell viability incubated for 48 hrs by MTT assay; format: cell-based
In short: (§3)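 MTT colorimetric assay with microscopic monitoring. CC50 is the concentration cytotoxic to 50% of BGM or HepG2 cells. Potassium antimonyl tartrate trihydrate was the positive control.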

[6] = Selectivity index, ratio of CC50 for human HepG2 cells to IC50 for antileishmanial activity against Leishmania infantum MHOM/BR/70/BH46 intracellular amastigotes infected in canine DH82 cells; format: toxicity, cell-based; details: read-out: Ratio CC50/IC50; in short: as §1
A2780 [7] = assay: Cytotoxicity against human A2780 cells assessed as reduction in cell viability incubated fro 96 hrs by SRB assay; format: functional, cell-based; details: A2780, 96 h; in short: as §2
HT-29 [8] = assay: Cytotoxicity against human HT-29 cells assessed as reduction in cell viability incubated fro 96 hrs by SRB assay; format: functional, cell-based; details: HT-29, 96 h; in short: as §2
SW-1736 = assay: Cytotoxicity against human SW1736 cells assessed as reduction in cell viability incubated fro 96 hrs by SRB assay; format: functional, cell-based; details: SW-1736, 96 h; in short: as §2
Leishmania infantum [9] = assay: Antileishmanial activity against Leishmania infantum MHOM/BR/70/BH46 intracellular amastigotes infected in canine DH82 cells assessed as as inhibition of cell growth incubated for 48 hrs by ELISA method; format: functional, organism-based; details: MHOM/BR/70/BH46, DH82, 48 h
In short: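 L. infantum BH46 intracellular amastigotes. Phase II testing at 0.1, 1.0, 10 and 100 μM. IC50 is the concentration inhibiting in vitro growth by 50%, taken from dose-response curves (log concentration vs inhibition) run in four replicates. Potassium antimonyl tartrate trihydrate served as positive control.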

[10] = Selectivity index, ratio of CC50 for dog DH82 cells to IC50 for antileishmanial activity against Leishmania infantum MHOM/BR/70/BH46 intracellular amastigotes infected in canine DH82 cells; format: toxicity, cell-based; details: read-out: Ratio CC50/IC50
In short: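 SI = CC50 in DH82 macrophages (MTT) divided by IC50 against intracellular L. infantum BH46 amastigotes.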

FaDu = assay: Cytotoxicity against human FADU cells assessed as reduction in cell viability incubated fro 96 hrs by SRB assay; format: functional, cell-based
[11] = Cytotoxicity in African green monkey BGM cells assessed as reduction in cell viability incubated for 48 hrs by MTT assay; format: cell-based; details: chlorocebus aethiops; in short: as §3
Leishmania infantum [12] = assay: Antileishmanial activity against Leishmania infantum MHOM/BR/70/BH46 intracellular amastigotes infected in canine DH82 cells assessed as as inhibition of cell growth at 1000 uM incubated for 48 hrs by ELISA method; format: functional; details: MHOM/BR/70/BH46, DH82, 48 h, read-out: GI
Leishmania infantum [13] = assay: Antiparasitic activity against Leishmania infantum; format: functional, organism-based

SMILES: CC1(C)CC[C@]2(C(=O)OCc3cn(Cc4cccc(Cl)c4)nn3)CC[C@]3(C)C(=CC[C@@H]4[C@@]5(C)CC[C@H](O)[C@@](C)(CO)[C@@H]5CC[C@]43C)[C@@H]2C1
EC50 (A549): 3 to 4.1 µM
EC50 (8505C): 3 to 4.1 µM
EC50 (MCF7): 3 to 4.1 µM
EC50 (HT-29 [1]): 3 to 4.1 µM
EC50 (A2780 [2]): 3 to 4.1 µM
EC50 (518A2): 3 to 4.1 µM

SMILES: CC1(C)CC[C@]2(C(=O)OCc3cn(Cc4ccc(F)cc4F)nn3)CC[C@]3(C)C(=CC[C@@H]4[C@@]5(C)CC[C@H](O)[C@@](C)(COCc6cn(Cc7ccc(F)cc7F)nn6)[C@@H]5CC[C@]43C)[C@@H]2C1
CC50 at 48 h [3]: 140 µM
selectivity ratio [4]: 0.6
EC50 (A-375): > 30 µM
CC50 at 48 h [5]: 105 µM
selectivity ratio [6]: 0.7
EC50 (A2780 [7]): > 30 µM
EC50 (HT-29 [8]): > 30 µM
EC50 (SW-1736): > 30 µM
IC50 (Leishmania infantum [9]): 155 µM
selectivity ratio [10]: 0.9
EC50 (FaDu): > 30 µM
CC50 at 48 h [11]: 99.7 µM
inhibition of growth at 1000 µM (Leishmania infantum [12]): 52.4%

SMILES: CC1(C)CC[C@]2(C(=O)OCc3cn(Cc4cccc([N+](=O)[O-])c4)nn3)CC[C@]3(C)C(=CC[C@@H]4[C@@]5(C)CC[C@H](O)[C@@](C)(CO)[C@@H]5CC[C@]43C)[C@@H]2C1
EC50 (A549): 3 to 4.1 µM
EC50 (8505C): 3 to 4.1 µM
EC50 (MCF7): 3 to 4.1 µM
EC50 (HT-29 [1]): 3 to 4.1 µM
EC50 (A2780 [2]): 3 to 4.1 µM
EC50 (518A2): 3 to 4.1 µM

SMILES: CC1(C)CC[C@]2(C(=O)OCc3cn(Cc4ccc([N+](=O)[O-])cc4)nn3)CC[C@]3(C)C(=CC[C@@H]4[C@@]5(C)CC[C@H](O)[C@@](C)(COCc6cn(Cc7ccc([N+](=O)[O-])cc7)nn6)[C@@H]5CC[C@]43C)[C@@H]2C1
CC50 at 48 h [3]: > 1000 µM
selectivity ratio [4]: > 38
EC50 (A-375): > 30 µM
CC50 at 48 h [5]: > 1000 µM
selectivity ratio [6]: > 38
EC50 (A2780 [7]): > 30 µM
EC50 (HT-29 [8]): > 30 µM
EC50 (SW-1736): > 30 µM
IC50 (Leishmania infantum [9]): 25.9 µM
selectivity ratio [10]: > 38
EC50 (FaDu): > 30 µM
CC50 at 48 h [11]: > 1000 µM
inhibition of growth at 1000 µM (Leishmania infantum [12]): 58.6%

IC50 (Leishmania infantum [13]): 32 to 34 µM
SMILES: CC1(C)CC[C@]2(C(=O)OCc3cn(Cc4cccc(Br)c4)nn3)CC[C@]3(C)C(=CC[C@@H]4[C@@]5(C)CC[C@H](O)[C@@](C)(CO)[C@@H]5CC[C@]43C)[C@@H]2C1
EC50 (A549): 3 to 4.1 µM
EC50 (8505C): 3 to 4.1 µM
EC50 (MCF7): 3 to 4.1 µM
EC50 (HT-29 [1]): 3 to 4.1 µM
EC50 (A2780 [2]): 3 to 4.1 µM
EC50 (518A2): 3 to 4.1 µM

SMILES: CC1(C)CC[C@]2(C(=O)O)CC[C@]3(C)C(=CC[C@@H]4[C@@]5(C)CC[C@H](O)[C@@](C)(CO)[C@@H]5CC[C@]43C)[C@@H]2C1 [HEDERAGENIN]
CC50 at 48 h [3]: > 1000 µM
selectivity ratio [4]: 0.9
EC50 (A-375): > 60 µM
IC50 (Leishmania infantum [13]): 61.6 µM
CC50 at 48 h [5]: > 1000 µM
selectivity ratio [6]: > 16.2
EC50 (A2780 [7]): > 60 µM
EC50 (HT-29 [8]): > 60 µM
EC50 (SW-1736): > 60 µM
selectivity ratio [10]: > 10
EC50 (FaDu): > 60 µM
CC50 at 48 h [11]: 57 µM
inhibition of growth at 1000 µM (Leishmania infantum [12]): 55.5%

SMILES: C#CCOC[C@@]1(C)[C@@H]2CC[C@]3(C)[C@H](CC=C4[C@@H]5CC(C)(C)CC[C@]5(C(=O)OCC#C)CC[C@]43C)[C@@]2(C)CC[C@@H]1O
CC50 at 48 h [3]: 259 µM
selectivity ratio [4]: 3.5
CC50 at 48 h [5]: 104 µM
selectivity ratio [6]: 3.7
IC50 (Leishmania infantum [9]): 28.8 µM
selectivity ratio [10]: 9
CC50 at 48 h [11]: 99 µM
inhibition of growth at 1000 µM (Leishmania infantum [12]): 77.2%
